Test results taken from ChEMBL document CHEMBL4513216, “Probing the Open Global Health Chemical Diversity Library for Multistage-Active Starting Points for Next-Generation Antimalarials” (ACS Infect Dis, 2020).

Assay: Toxicity liver stage against HepG2, at 10uM
Assay type: cell-based
Set-up: test concentration 10 uM, cell line HepG2-A16-CD81EGFP
Conditions: human, HepG2-A16-CD81EGFP cells; read-out: INHIBITION
Outline: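 Uninfected HepG2-A16-CD81EGFP cells, 3 × 10^3 per well, 1536-well, plated on prespotted compound at 10 μM final, parasite-free screening media added to match infected plates; puromycin 10 μM positive, DMSO 0.5% negative; run in parallel with 48 h PbLuc assay at 37 °C, 5% CO2; viability by CellTiter-Glo luminescence, normalized to controls.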

Q: With Cc1nn(Cn2ccc(C(=O)N3CCCC(C)C3)n2)c(C)c1Cl (stereo not given) as the molecule, how does the cytotoxicity at 10 µM read?
A: 2%

Q: With Cc1cccc(CCC(=O)NCC2CCCN2c2cccnn2)c1 (stereo not given) as the molecule, how does the cytotoxicity at 10 µM read?
A: -3.96%

Q: With CN(C)CCNC(=O)CCn1ncc2c(Cl)cccc21 as the molecule, how does the cytotoxicity at 10 µM read?
A: 5.92%

Q: With CN1C(=O)CO[C@H]2CN(C(=O)Nc3ccc(F)cc3)C[C@H]21 as the molecule, how does the cytotoxicity at 10 µM read?
A: -2.22%

Q: Which cytotoxicity at 10 µM does the source give for Cn1cnc2c1CCN(Cc1nc(Cc3ccccc3)no1)C2 here?
A: -7.99%

Q: With Cc1cc(C(O)CCNC(=O)c2ccc(Cl)s2)c(C)o1 (stereo not given) as the molecule, how does the cytotoxicity at 10 µM read?
A: -1.22%

Q: For Clc1ccccc1-c1nnc(CN2CCCC2Cn2cncn2)o1 (stereo not given), which cytotoxicity at 10 µM is on record?
A: -9.03%

Q: With CCOCCn1c(=O)n(CCC(C)C)c2ncc(C(=O)O)cc21 as the molecule, how does the cytotoxicity at 10 µM read?
A: 2.62%

Q: With CN(C)CCCNCCC(Cc1ccccc1)C1CCOC(C)(C)C1 (stereo not given) as the molecule, how does the cytotoxicity at 10 µM read?
A: -4.08%

Q: Which cytotoxicity at 10 µM does the source give for CC(COc1ccccc1)NCc1nncn1C1CCCCC1 (stereo not given) here?
A: -4.23%

Q: For Cc1nccn1-c1ccc(N2CCC(N[C@H](C)C(C)C)CC2)cc1, which cytotoxicity at 10 µM is on record?
A: -6.39%

Q: With Clc1ccccc1-c1cc(CNc2ncnc3c2CCNCC3)no1 as the molecule, how does the cytotoxicity at 10 µM read?
A: 24.6%

Q: For Cn1cc(C2CCCN2C(=O)COC2CCCCC2)cn1 (stereo not given), which cytotoxicity at 10 µM is on record?
A: -8.79%

Q: For Cc1nc(C)n(C2CCCN(C(=O)c3cccc4[nH]ncc34)C2)n1 (stereo not given), which cytotoxicity at 10 µM is on record?
A: -4.72%

Q: With Cn1cnc2c1CCN(Cc1cccc(C(N)=O)c1)C2 as the molecule, how does the cytotoxicity at 10 µM read?
A: -16.8%

Q: Which cytotoxicity at 10 µM does the source give for O=C(C1CCN(c2cccnn2)C1)N1CCOCC1 (stereo not given) here?
A: -25.4%

Q: For CN1CCN(c2ccc(NCc3ccc([S+](C)[O-])cc3)cn2)CC1 (stereo not given), which cytotoxicity at 10 µM is on record?
A: 9.84%

Q: For Cc1occc1C(=O)NCc1ccc(N2CCCC(C(N)=O)C2)cc1 (stereo not given), which cytotoxicity at 10 µM is on record?
A: 1.49%

Q: Which cytotoxicity at 10 µM does the source give for CC(C)CN1CCS(=O)(=O)[C@@H]2CCN(S(=O)(=O)CC(C)C)CC[C@@H]21 here?
A: 11.3%

Q: With CCn1c(CN2CCN(C(=O)C3CCC3)CC2)nc2c(F)cccc21 as the molecule, how does the cytotoxicity at 10 µM read?
A: -3.78%

Q: With Cc1ccc2c(n1)N(CCN(C)C)CCN(C(=O)N1CCOCC1)C2 as the molecule, how does the cytotoxicity at 10 µM read?
A: -73.1%

Q: With Cc1ccc(N2CC3(COCCN(Cc4cnn(C)c4)C3)OCC2=O)s1 (stereo not given) as the molecule, how does the cytotoxicity at 10 µM read?
A: -5.18%

Q: With Cc1ncc(CNC(=O)CCc2ccccc2F)c(C2CCCN2C)n1 (stereo not given) as the molecule, how does the cytotoxicity at 10 µM read?
A: -7.55%

Q: Which cytotoxicity at 10 µM does the source give for COCc1ncc(CN2CCC(Oc3ccc(OC)cc3)CC2)cn1 here?
A: -5.72%

Q: With O=C(CCCc1ccccn1)N1CCC(Nc2cccnn2)CC1 as the molecule, how does the cytotoxicity at 10 µM read?
A: -9.73%

Q: With COc1ccccc1-c1cccc(C2CCCN(C3CCOCC3)C2)n1 (stereo not given) as the molecule, how does the cytotoxicity at 10 µM read?
A: 5.7%

Q: Which cytotoxicity at 10 µM does the source give for O=C(NCC1CC1)[C@H]1C[C@H]2CN(C(=O)NCC3CCCCC3)C[C@@H]1O2 here?
A: 3.79%

Q: Which cytotoxicity at 10 µM does the source give for CN(C)c1ncncc1NC(=O)Cc1c[nH]c2ccc(F)cc12 here?
A: -9.74%

Q: With Cc1csc(C2CCCN(C(=O)c3cnc[nH]3)C2)n1 (stereo not given) as the molecule, how does the cytotoxicity at 10 µM read?
A: -10.7%

Q: Which cytotoxicity at 10 µM does the source give for CO[C@@H]1CC[C@@H](NS(=O)(=O)c2cn(C)nc2C)[C@H]1O here?
A: -3.11%

Q: Which cytotoxicity at 10 µM does the source give for Cc1nnc(SCC(=O)N2CCC3(CC2)c2ccccc2CC3O)o1 (stereo not given) here?
A: -20.7%

Q: Which cytotoxicity at 10 µM does the source give for CCNc1cc2c(nn1)CCN(C(=O)c1cc3ccccc3[nH]c1=O)C2 here?
A: -1.41%

Q: For O=S(=O)(Cc1ccccc1)c1nnc(N2CCOCC2)s1, which cytotoxicity at 10 µM is on record?
A: -4.65%

Q: With CN1CCC/C1=N\S(=O)(=O)c1ccc(NC(=O)c2ccc(Cl)s2)cc1 as the molecule, how does the cytotoxicity at 10 µM read?
A: 1.55%

Q: Which cytotoxicity at 10 µM does the source give for CCOc1ccc(S(=O)(=O)N(CCOC)Cc2ccncc2)cc1F here?
A: 52.2%

Q: Which cytotoxicity at 10 µM does the source give for CCCNC(=O)c1cc2c(nc1O)CCC(C)C2 (stereo not given) here?
A: 0.717%

Q: With CCOc1ncccc1NC(=O)NC1CCCN(c2ncccn2)C1 (stereo not given) as the molecule, how does the cytotoxicity at 10 µM read?
A: -10.6%

Q: With COCCCN1CC2(CCCCN2C(=O)c2ccsc2)CC1=O (stereo not given) as the molecule, how does the cytotoxicity at 10 µM read?
A: 5.03%

Q: With CC(CN1CCOCC1)NC(=O)NCc1ccoc1 (stereo not given) as the molecule, how does the cytotoxicity at 10 µM read?
A: -5.52%

Q: With O=C(NCC1CCCO1)c1cc(COc2ccccc2F)[nH]n1 (stereo not given) as the molecule, how does the cytotoxicity at 10 µM read?
A: 10.8%

Q: Which cytotoxicity at 10 µM does the source give for CN(C)c1ccc(CC(=O)N[C@@H]2CCNC[C@H]2O)cc1 here?
A: -7.82%

Q: For Cc1oncc1C(=O)N1CC2CC1(C(=O)NCc1ccco1)C2, which cytotoxicity at 10 µM is on record?
A: 4.76%

Q: Which cytotoxicity at 10 µM does the source give for Cc1cccc(-c2nnn3c2COC(CNCc2nccs2)C3)c1 (stereo not given) here?
A: 4.51%

Q: For O=C1CCc2cc(-c3csc(CCN4CCCC4=O)n3)ccc2N1, which cytotoxicity at 10 µM is on record?
A: -6.64%

Q: Which cytotoxicity at 10 µM does the source give for O=C1CC2(CCN(C(=O)C3CCCCC3)C2)Nc2ccccc2N1 (stereo not given) here?
A: 9.13%

Q: With O=C(c1cscn1)N1CCn2cnc(COCC3CC3)c2C1 as the molecule, how does the cytotoxicity at 10 µM read?
A: -4.6%

Q: For O=C(c1cccs1)N1CCOCC2(C1)CN(c1ccccc1)C(=O)CO2 (stereo not given), which cytotoxicity at 10 µM is on record?
A: -0.756%

Q: Which cytotoxicity at 10 µM does the source give for Cc1ccc(C(=O)N2CCN(S(C)(=O)=O)CC2)cc1N1CCNC1=O here?
A: -5.07%

Q: For Fc1cccnc1O[C@H]1CN(Cc2ccoc2)[C@@H]2CCCO[C@H]12, which cytotoxicity at 10 µM is on record?
A: -0.908%

Q: For Cc1nc(C)n(CC2CCCN(CCOc3ccc(C#N)cc3)C2)n1 (stereo not given), which cytotoxicity at 10 µM is on record?
A: -1.55%

Q: For Cc1nc(CN(C)C(=O)NC(C)c2ccc3c(c2)OCCO3)cs1 (stereo not given), which cytotoxicity at 10 µM is on record?
A: -4.45%

Q: Which cytotoxicity at 10 µM does the source give for CC(C(=O)N1CCCC1)N1CCCN(C(=O)Oc2ccccc2)CC1 (stereo not given) here?
A: 3.4%

Q: With COc1cccc(N2CC3(CCN(C(=O)NC(C)C)C3)CC2=O)c1 (stereo not given) as the molecule, how does the cytotoxicity at 10 µM read?
A: 3.52%

Q: For CN1CC(c2ccccc2)CC2(CCN(C(=O)c3ccccc3)CC2)C1 (stereo not given), which cytotoxicity at 10 µM is on record?
A: -0.0342%

Q: Which cytotoxicity at 10 µM does the source give for CSC(CNS(C)(=O)=O)c1cccc(Cl)c1 (stereo not given) here?
A: 6.27%
